# Bioassay records from PubChem BioAssay.
# Hits are enriched below; roughly 2.1% of the tested compounds scored in any of these assays.
# b-catenin transl = beta-catenin nuclear translocation modulation | nuclear translocation activity, % at 5 µM | hit rate 0.3% among 190,000 | HeLa beta-catenin nuclear translocation, immunofluorescence imaging;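 active = nuclear translocation activity above 50% at 5 µM, with a well cell count of 50 or more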;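 also: per-cell ratio of nuclear to cytoplasmic median beta-catenin stain intensity; plate controls were DMSO negative control for no effect and GSK-3 inhibitor IX positive control for full effect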
#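 Test system: human HeLa cells, endogenous beta-catenin. Times: 24 h compound exposure, 37°C. Measured by: beta-catenin immunofluorescence imaging with DAPI.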
# MT stabilize HCS = microtubule stabilizers in HeLa cells | HeLa tubulin immunostaining HCS, 24 h; share of cells brighter than vehicle mean+2SD | % tubulin-high responders, % at 10 µM | hit rate 0.83% among 200,000;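 active = plate Z-score above 3 for both tubulin-high and condensed-nucleus cell shares, with cell loss under 80%, at 10 µM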;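 also: anti alpha tubulin signal scored within the nucleus-defined area of each cell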
# BaF3 parental = counter-screen for JAK2V617F inhibitors: parental Ba/F3 viability inhibitors. hit rate 1.1% among 220,000. CellTiter-Glo ATP luminescence. inhibition, % at 5.6 µM. AID 1486;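 active = inhibition above a per-campaign cutoff, the mean inhibition of all tested compounds plus 3 SD, cut at about 27% in these data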;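 also: 0% = DMSO wells and 100% = JAK Inhibitor I control wells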
# Ba/F3 V617F tox = loss of viability in JAK2V617F-driven Ba/F3 cells. Ba/F3 EpoR-JAK2V617F viability, ATP luminescence. inhibition, % at 5.6 µM. hit rate 1.1% among 220,000. AID 1446;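 active = inhibition above the campaign mean plus 3 SD over all tested compounds, cut at about 24% in these data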;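 also: cytokine-independent growth of Ba/F3 cells driven by EpoR plus mutant JAK2; 0% = DMSO-treated cells and 100% = JAK inhibitor I control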
# KLF5 inhibitor = kruppel-like factor 5 inhibition; AID 1700; inhibition, % at 5 µM; hit rate 0.23% among 290,000; DLD-1 KLF5 promoter-luciferase reporter, luminescence;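 active = inhibition above a per-plate limit of that plate's mean compound inhibition plus 3 SD, cut at about 60% in these data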;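 also: 0% = DMSO wells and 100% = LY294002 at 200 µM; higher means less KLF5 promoter-driven luciferase light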
# IEC-6 cytotox = kills IEC-6 intestinal cells in KLF5 counter-screen. IEC-6 cytotoxicity, luminescence viability. inhibition, % at 5 µM. hit rate 0.78% among 290,000. AID 1825; in the data active = inhibition above about 22%;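 also: 0% = plate median of test compound wells and 100% = cytotoxic reference compound wells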
# An asterisk follows results filed as active; . = no result shown.
SMILES,b-catenin transl,MT stabilize HCS,BaF3 parental,Ba/F3 V617F tox,KLF5 inhibitor,IEC-6 cytotox
Cc1ccc(/C(C#N)=C\c2ccc(N3CCOCC3)o2)cc1,0,1,36*,2,-41,2
Cc1cc2c3c(c1)C1(C(=O)N3C(C)(C)CC2C)C(C#N)=C(N)Oc2n[nH]c(C)c21 (configuration not stated),.,17*,2,1,-23,0
Cc1ccc(C(C(=O)NC2CCCC2)N(C(=O)c2csnn2)c2ccccc2)o1 (configuration not stated),.,.,.,.,-11,-2
O=C(Cc1ccccc1)NCC(=O)OCC(=O)c1ccccc1Cl,4,4,7,6,1,-1
COc1cc(OC)cc(C(=O)Nc2c(C)nn(-c3ccccc3)c2C)c1,0,13*,3,-1,-1,0
CC(C(N)=O)N1C(=O)c2cccc3cccc1c23 (configuration not stated),-3,2,5,1,-27,2
Cn1nc(-c2ccccn2)nc2c(=O)n(C)c(=O)nc1-2,.,.,105*,99*,105*,99*
Cn1nc(C(=O)NCCCN2CCCCC2)c2c1-c1ccccc1SC2,.,.,.,.,-11,5
Cc1nc2ccccc2n1CC(O)COc1ccc(Br)cc1 (configuration not stated),0,1,2,0,-24,5
CC(C)N1CCC(=NNc2ccc(S(=O)(=O)N3CCOCC3)cc2[N+](=O)[O-])CC1,3,1,4,0,-34,-4
CCC(C)NCC(=O)Nc1cc(S(=O)(=O)N(CC)c2ccccc2)ccc1Cl (configuration not stated),0,2,46*,7,-1,-3
Cc1ccc(NS(=O)(=O)c2ccccc2)c2c1CC(C)(C)O2,-2,27*,2,1,-25,-5
Cc1ccccc1/C=C/c1cc[n+](C)cc1,3,3,58*,50*,-5,4
CN1/C(=C/c2cc[n+](C)c3ccccc23)C=Cc2ccccc21,-8,9,63*,76*,11,-2
COc1cccc(NC(=S)N(C)C2CCN(C)CC2)c1,.,.,.,.,-12,-2
O=C(Nc1ccc(Nc2ccccc2)cc1)C(Cl)(Cl)Cl,.,4,50*,-4,-26,-6
COc1ccccc1NC(=S)N(Cc1ccco1)Cc1cc2cc(C)c(C)cc2[nH]c1=O,64*,7,7,9,-5,3
NC(N)=Nc1nc(-c2ccccc2)c2ccccc2n1,-2,1,2,3,3,6
CC(CCCC(C)(C)O)NC(=O)c1cc(COc2ccc3ncccc3c2)on1 (configuration not stated),1,4,44*,8,-18,2
c1ccc2c(c1)SCc1nnc(-c3ccncc3)n1-2,0,.,3,-3,-9,4
COC(=O)CS(=O)(=O)c1cc(Br)cc2c1N(C(C)=O)CC2,-1,5,93*,2,1,2
CC(=O)NC1=NN(C(C)=O)C(C)(CS(=O)(=O)c2ccc3ccccc3c2)S1 (configuration not stated),3,5,4,-3,-35,0
CC(C)C(=O)N1CCN(c2ccc(NC(=O)c3ccc(Br)o3)cc2)CC1,0,4,2,-2,-33,0
Cc1ccc(NC(=O)c2cc(C)n(-c3ccccc3)c2C)cc1,4,5,6,0,50,-2
COC(=O)c1cc(COc2ccc3ccc(=O)oc3c2)c(C)o1,1,2,94*,1,-19,-2
COc1ccc(/C=C2\CCC/C(=C\C=N\N(C)C)C2=O)cc1,-2,20*,2,-3,9,7
Cc1cccc(NC(=S)N2CCN(S(=O)(=O)c3cccc(F)c3)CC2)c1,-2,2,4,2,2,5
O=C(c1cccnc1)N1CCN(C/C=C/c2ccccc2)CC1,-1,2,6,0,-18,3
O=C(c1ccc2c(=O)n(-c3ccccc3)c(=S)[nH]c2c1)N1CCCCC1,0,4,64*,45*,-21,1
CCNCc1cc([N+](=O)[O-])ccc1OCC,-5,3,0,-3,-15,-2
